For 22 compounds, Dosage, T/C and Cells killed results are on record in ChEMBL document CHEMBL1127491, “Sulfinosine congeners: synthesis and antitumor activity in mice of certain N9-alkylpurines and purine ribonucleosides” (J Med Chem, 1994).

SMILES strings stand for the structures.

Data set [1] deals with Mus musculus. Briefly: Maximum soluble dosage which induces toxicity in mice when administered intraperitoneally was determined. It is filed as organism-based. As to conditions: in vivo, ip. In short, it runs like this:
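Drug was solubilized just before use and given as a single ip bolus at 0.01 mL/g, 24 h after ip inoculation of 1 x 10^6 L1210 cells in BD2F1 mice. This gave a dose 10 times the solubility (mg/mL) in mg/kg. Deaths were assigned to compound toxicity or leukemia by temporal pattern of death and necropsy findings.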

The species named for data set [2] is Mus musculus. As to the kind of experiment: Antileukemic activity in BD2F1 mice inoculated with 1 x 10E6 L1210 cells. In kind it is functional. Put shortly: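 BD2F1 mice were inoculated ip on day 0 with 1 x 10^6 L1210 cells and given one ip bolus 24 h later (0.01 mL/g; water or Me2SO vehicle; dose 10x solubility in mg/mL, lowered if lethally toxic). Controls got saline. Six mice per group. %T/C = mean treated life span / mean control life span x 100, pooled over four studies with 10 controls each.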

The next data set deals with L1210. As to the kind of experiment: Percentage of viable L1210 leukemia cells killed by single treatment with the compound. In kind it is ADME, cell-based. As to conditions: mouse.

As to `CSc1nc(N)nc2c1ncn2[C@H]1C[C@H](O)[C@@H](CO)O1`, in the data set on Mus musculus [1], the Dosage was 800 mg/kg.

As usually defined, the T/C is the result in the treated group divided by that in the control group, in per cent. Take `CCCCCCn1cnc2c(SN)nc(N)nc21`: the T/C in the data set filed under Mus musculus [2] is on record as 119%. The Cells killed in the data set on L1210 is on record as 87%. The compound also registered a Dosage in the data set on Mus musculus [1] of 105 mg/kg.

Consider `CCCCCCn1cnc2c(SN)ncnc21`, for which, in the data set listed under Mus musculus [2], the T/C turned out to be 116%. The Cells killed in the data set on L1210 was 75%. For the same compound, the Dosage in the data set with Mus musculus [1] turned out to be 410 mg/kg.

`Nc1nc([S+]([O-])Cc2ccccc2)c2ncn(C3O[C@H](CO)[C@@H](O)[C@H]3O)c2n1` (stereo partly drawn) came in with a T/C in the data set listed under Mus musculus [2] of 137%. In the data set with L1210, this compound registered a Cells killed of 97%. In addition, the Dosage in the data set with Mus musculus [1] was 37 mg/kg.

In the data set filed under Mus musculus [2], `CS(=O)(=O)c1nc(N)nc2c1ncn2C1O[C@H](CO)[C@@H](O)[C@H]1O` (stereo partly drawn) registered a T/C of 96%. In addition, the Cells killed in the data set on L1210 is on record as 0%. The same compound displayed a Dosage in the data set with Mus musculus [1] of 104 mg/kg.

Compound `CCCCCCn1cnc2c(S)ncnc21` gave a T/C in the data set filed under Mus musculus [2] of 147%. The compound also came in with a Cells killed in the data set with L1210 of 87%. For the same compound, the Dosage in the data set with Mus musculus [1] came out at 44 mg/kg.

Take `CCCCCCn1cnc2c(S)nc(N)nc21`: the T/C in the data set filed under Mus musculus [2] was found to be 118%. This compound came in with a Cells killed in the data set on L1210 of 72%. The compound further showed a Dosage in the data set with Mus musculus [1] of 110 mg/kg.

In the case of `CSc1nc(N)nc2c1ncn2[C@@H]1O[C@H](CO)[C@@H](O)[C@H]1O`, the T/C in the data set listed under Mus musculus [2] is reported as 98%. In addition, the Cells killed in the data set with L1210 is listed as 0%. In the data set on Mus musculus [1], this compound had a Dosage of 37 mg/kg.

`NSc1nc(N)nc2c1ncn2C1O[C@H](CO)[C@@H](O)[C@H]1O` (stereo partly drawn): the T/C in the data set listed under Mus musculus [2] is recorded as 170%. Moreover, the Cells killed with L1210 came to 99.8%. For the same compound, in the data set with Mus musculus [1], the Dosage amounted to 22 mg/kg.

On to `Nc1nc(S(=O)(=O)Cc2ccccc2)c2ncn(C3O[C@H](CO)[C@@H](O)[C@H]3O)c2n1` (stereo partly drawn), for which, in the data set filed under Mus musculus [2], the T/C is on record as 115%. Also, in the data set with L1210, the Cells killed worked out at 76%. In addition, the Dosage in the data set with Mus musculus [1] stood at 104 mg/kg.

`CCCCCCn1cnc2c([S+](N)[O-])ncnc21` (stereo not drawn): in the data set with Mus musculus [1], the Dosage amounted to 800 mg/kg.

`CCCCCn1cnc2c(S)nc(N)nc21` displayed a T/C in the data set filed under Mus musculus [2] of 149%. The Cells killed in the data set on L1210 is 92%. The same compound displayed a Dosage with Mus musculus [1] of 40 mg/kg.

`CCCCCn1cnc2c(SN)nc(N)nc21` showed a T/C in the data set filed under Mus musculus [2] of 118%. In the data set on L1210, this compound came in with a Cells killed of 70%. Moreover, the Dosage with Mus musculus [1] was 47 mg/kg.

As to `CCCCCn1cnc2c([S+](N)[O-])ncnc21` (stereo not drawn), the T/C in the data set filed under Mus musculus [2] is given as 134%. Moreover, in the data set on L1210, the Cells killed came to 90%. In addition, in the data set with Mus musculus [1], the Dosage was found to be 480 mg/kg.

For `Nc1nc([S+](N)[O-])c2ncn(CCCCCCO)c2n1` (stereo not drawn), the T/C in the data set filed under Mus musculus [2] is listed as 139%. In the data set on L1210, this compound returned a Cells killed of 96%. The compound further had a Dosage with Mus musculus [1] of 39 mg/kg.

`C[S+]([O-])c1nc(N)nc2c1ncn2C1O[C@H](CO)[C@@H](O)[C@H]1O` (stereo partly drawn) yielded a T/C in the data set listed under Mus musculus [2] of 114%. Also, in the data set on L1210, the Cells killed stood at 71%. In the data set with Mus musculus [1], this compound yielded a Dosage of 480 mg/kg.

Compound `CCCCCn1cnc2c([S+](N)[O-])nc(N)nc21` (stereo not drawn) showed a T/C in the data set listed under Mus musculus [2] of 117%. Moreover, in the data set with L1210, the Cells killed amounted to 72%. This compound also had a Dosage in the data set on Mus musculus [1] of 106 mg/kg.

`C[S+]([O-])c1nc(N)nc2c1ncn2[C@H]1C[C@H](O)[C@@H](CO)O1` (stereo partly drawn) gave a Dosage with Mus musculus [1] of 800 mg/kg.

In the data set listed under Mus musculus [2], `CCCCCn1cnc2c(S)ncnc21` showed a T/C of 141%. Besides, in the data set on L1210, the Cells killed was found to be 91%. In the data set on Mus musculus [1], this compound returned a Dosage of 41 mg/kg.

Compound `CS(=O)(=O)c1nc(N)nc2c1ncn2[C@H]1C[C@H](O)[C@@H](CO)O1` registered a Dosage with Mus musculus [1] of 800 mg/kg.

On to `Nc1nc([S+](N)[O-])c2ncn(C3O[C@H](CO)[C@@H](O)[C@H]3O)c2n1` (stereo partly drawn), for which the T/C in the data set filed under Mus musculus [2] is reported as 167%. In the data set with L1210, the Cells killed is given as 99.8%. The compound further showed a Dosage in the data set with Mus musculus [1] of 173 mg/kg.

With `CCCCCCn1cnc2c([S+](N)[O-])nc(N)nc21` (stereo not drawn), the T/C in the data set listed under Mus musculus [2] was determined as 121%. Moreover, in the data set on L1210, the Cells killed worked out at 93%. This compound also displayed a Dosage in the data set on Mus musculus [1] of 460 mg/kg.
